Measured values of several laboratories.
Compare with care: the assays were run in different laboratories. ≈ marks a conversion by molar mass, not a printed value.

| SMILES | organism | test | system | conditions | endpoint | value |
| --- | --- | --- | --- | --- | --- | --- |
| CC(C)CN(C[C@@H](O)[C@H](Cc1ccccc1)NC(=O)O[C@H]1CO[C@H]2OCC[C@H]21)S(=O)(=O)c1ccc(B(O)O)cc1 | Human immunodeficiency virus 1 | viral replication, inhibitor | MT2 |  | IC50 | 49 nM |
| CC[C@H](C)C[C@H](C)CCCCCCCCC(=O)N[C@H]1C[C@@H](O)[C@@H](NCCN)NC(=O)[C@@H]2[C@@H](O)CCN2C(=O)[C@H]([C@H](O)CCN)NC(=O)[C@H]([C@H](O)[C@@H](O)c2ccc(O)cc2)NC(=O)[C@@H]2C[C@@H](O)CN2C(=O)[C@H]([C@@H](C)O)NC1=O | Clavispora lusitaniae | microbial growth, broth dilution | MY1396 |  | MIC | 0.25 µg/mL (≈ 0.229 µM) |
| CC(C)CN(C[C@@H](O)[C@H](Cc1ccccc1)NC(=O)O[C@H]1CO[C@H]2OCC[C@H]21)S(=O)(=O)c1ccc(N)cc1 | Human immunodeficiency virus 1 | viral replication, inhibitor | MT2 |  | IC50 | 1.6 nM |
| CC(C)Nc1cccnc1N1CCN(C(=O)c2cc3cc(NS(C)(=O)=O)ccc3[nH]2)CC1 | Human immunodeficiency virus 1 | viral replication, inhibitor | human PBMC | clinical isolate | IC90 | 57.6 nM |
| COC(=O)c1cc(-c2ccc(NC(=O)Nc3ccc(Cl)c(Cl)c3)cc2)on1 | Mycolicibacterium fortuitum | microbial growth, broth dilution | ATCC6841 | 48 h | MIC | > 64 µg/mL |
| CC(C)CN(C[C@@H](O)[C@H](Cc1ccccc1)NC(=O)O[C@H]1CO[C@H]2OCC[C@H]21)S(=O)(=O)c1ccc(N)cc1 | Human immunodeficiency virus 1 | viral replication | T-lymphoid |  | IC50 | 1.6 nM |
| Cc1ccnc2c1NC(=O)c1cccnc1N2C1CC1 | Human immunodeficiency virus 1 | viral replication | human PBMC | clinical isolate | IC90 | 242 nM |
| COC(=O)c1cc(-c2cccc(NC(=O)Nc3c(C)cccc3C)c2)on1 | Mycolicibacterium fortuitum | microbial growth, broth dilution | ATCC6841 | 48 h | MIC | > 64 µg/mL |
